From article PMC10786240 (Antiviral research, 2019)
“Also recorded” adds a separate entry of the source.

Legend:
[1] = test system: OSBP levels in HCT-116 and HEK293 cells; experiment: OSBP expression in cells upon 24 h compound treatment; format: cell-based, human; conditions: for effect of co-administration on OSW-1-induced reduction of OSBP levels: 10,000 nM compound with 1 nM OSW-1, HEK293 and HCT116; for effect on OSBP cellular levels: OSW-1 1 nM, Taxol 10 nM, ITZ, THEV, TTP 10,000 nM, HEK293 and HCT-116
In short: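 HCT-116 (McCoy's 5A, 10% serum, 1% penicillin-streptomycin) or HEK293 cells seeded 5×10^5 per well, 20 h at 37 °C. Compound diluted from stock in complete medium, alone or with 1 nM OSW-1 co-treatment, for 24 h; DMSO vehicle control. Lysates immunoblotted for OSBP (A-5 antibody), β-actin as loading reference. Bands averaged over independent experiments.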

[2] = test system: N-terminal OSBP FFAT domain with VAP-A; conditions: BiMC assay; cited from earlier work
human OSBP [3] = biological target: T1, human OSBP (Homo sapiens, UniProt P22059); experiment: 96-well [3H]-25-OHC competitive binding assay, OSBP; conditions: compound at 10,000 nM; 20 nM 3H-25-OHC
T1 sequence (P22059 1-807): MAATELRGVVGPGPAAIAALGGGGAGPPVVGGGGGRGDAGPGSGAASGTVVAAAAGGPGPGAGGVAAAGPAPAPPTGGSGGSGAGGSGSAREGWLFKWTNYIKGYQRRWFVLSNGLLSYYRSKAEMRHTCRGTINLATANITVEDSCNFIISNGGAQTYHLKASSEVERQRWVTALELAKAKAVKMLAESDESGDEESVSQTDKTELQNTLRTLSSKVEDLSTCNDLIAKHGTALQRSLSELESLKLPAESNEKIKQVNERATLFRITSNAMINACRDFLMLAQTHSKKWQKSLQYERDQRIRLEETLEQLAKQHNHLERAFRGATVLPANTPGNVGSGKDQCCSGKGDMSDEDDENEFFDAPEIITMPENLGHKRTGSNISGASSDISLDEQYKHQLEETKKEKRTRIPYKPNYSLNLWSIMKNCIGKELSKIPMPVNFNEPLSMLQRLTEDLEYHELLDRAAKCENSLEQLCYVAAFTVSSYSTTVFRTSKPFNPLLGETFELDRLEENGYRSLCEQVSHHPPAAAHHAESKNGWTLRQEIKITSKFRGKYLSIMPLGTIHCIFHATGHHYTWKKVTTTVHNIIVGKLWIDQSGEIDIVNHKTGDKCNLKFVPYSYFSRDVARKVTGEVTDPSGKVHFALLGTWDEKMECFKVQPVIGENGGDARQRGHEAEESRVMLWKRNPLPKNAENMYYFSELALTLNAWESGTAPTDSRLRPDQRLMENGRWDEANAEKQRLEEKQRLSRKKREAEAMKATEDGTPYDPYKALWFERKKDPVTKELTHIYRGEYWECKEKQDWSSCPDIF

OSBP = conditions: in vitro; cited from earlier work
HCT-116 cells = experiment: Trypan Blue cell viability assay; format: cell-based; conditions: for effect on cell population (cell counting after Trypan blue staining): 24 h, OSW-1 1 nM, ITZ, THEV, TTP 10,000 nM, each alone
immortalized cell lines = experiment: 48 h assay for cell metabolic activity; format: cell-based; conditions: at <10,000 nM concentrations, Fig. 4B, Supp. Fig. 1
human ORP4 [4] = biological target: T2, human ORP4 (Homo sapiens, UniProt Q969R2); experiment: 96-well [3H]-25-OHC competitive binding assay, ORP4; conditions: compound at 10,000 nM; 20 nM 3H-25-OHC
T2 sequence (Q969R2 1-916): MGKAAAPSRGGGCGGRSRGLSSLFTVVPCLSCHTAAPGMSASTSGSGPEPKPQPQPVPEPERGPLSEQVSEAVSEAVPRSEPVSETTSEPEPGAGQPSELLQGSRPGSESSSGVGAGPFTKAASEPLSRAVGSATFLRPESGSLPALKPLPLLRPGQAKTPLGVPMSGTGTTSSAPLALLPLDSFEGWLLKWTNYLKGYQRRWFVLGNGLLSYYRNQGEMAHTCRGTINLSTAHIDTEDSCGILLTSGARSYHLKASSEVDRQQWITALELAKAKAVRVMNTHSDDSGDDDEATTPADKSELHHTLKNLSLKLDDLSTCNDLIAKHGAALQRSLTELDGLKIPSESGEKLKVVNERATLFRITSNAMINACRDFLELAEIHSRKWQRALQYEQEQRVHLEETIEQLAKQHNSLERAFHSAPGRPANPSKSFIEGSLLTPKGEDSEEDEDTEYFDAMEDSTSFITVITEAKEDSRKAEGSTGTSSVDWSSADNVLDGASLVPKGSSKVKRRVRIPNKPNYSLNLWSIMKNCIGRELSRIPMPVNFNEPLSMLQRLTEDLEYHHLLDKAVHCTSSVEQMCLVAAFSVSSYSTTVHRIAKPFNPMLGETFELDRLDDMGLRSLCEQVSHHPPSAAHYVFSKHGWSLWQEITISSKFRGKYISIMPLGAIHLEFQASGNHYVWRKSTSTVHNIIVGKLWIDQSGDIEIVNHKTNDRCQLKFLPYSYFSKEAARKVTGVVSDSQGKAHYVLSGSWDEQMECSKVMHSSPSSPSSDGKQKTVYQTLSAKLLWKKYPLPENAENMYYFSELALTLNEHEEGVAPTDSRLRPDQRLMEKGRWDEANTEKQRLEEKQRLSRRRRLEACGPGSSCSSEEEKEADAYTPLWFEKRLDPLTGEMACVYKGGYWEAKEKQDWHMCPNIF
In short: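 Inhibition of 20 nM [3H]-25-OHC binding to human ORP4 overexpressed in […] cell lysate, run in 96-well competitive format; […].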

HeLa cells = experiment: 48 h cytotoxicity assay; format: cell-based; conditions: for effect of co-administration on antiproliferative OSW-1 activity, HeLa: 48 h, compound at 10,000 nM with OSW-1
[5] = test system: OSBP localization in HCT-116 cells; experiment: immunofluorescence imaging of endogenous OSBP localization; format: cell-based; conditions: for OSBP cellular localization on co-administration with OSW-1: 24 h, 10,000 nM compound with 1 nM OSW-1; for OSBP cellular localization: 24 h, OSW-1 1 nM, 25-OHC, ITZ, TTP, THEV 10,000 nM, Golgi marker TGN46
OSBP C-terminal ORD = conditions: OSBP proteolyzed fragments; cited from earlier work
full-length GFP-OSBP = conditions: read-out: KD for full-length GFP-OSBP; microscale thermophoresis; cited from earlier work
OSBP levels in cells = conditions: cited from earlier work
HEK293 cells = experiment: 48 h cytotoxicity assay; format: cell-based; conditions: read-out: growth inhibition 50% (GI50), HEK293 cells; 48 h treatment
[6] = test system: Echovirus 2 (strain Echo2–01); conditions: HeLa; 1 nM OSW-1; infection 24 h after treatment ended; cited from earlier work
[7] = test system: OSBP levels in HeLa cells; experiment: OSBP levels in HeLa cells after 6 h treatment and 24 h compound-free recovery; format: cell-based, human; conditions: 6 h OSW-1 (10 nM) treatment, 24 h recovery, just prior to viral infection
In short: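 HeLa cells exposed 6 h to compound in complete medium, washed three times, then held 24 h in compound-free complete medium. OSBP read by Western blot (A-5 antibody, β-actin reference) at the time point corresponding to viral inoculation in washout antiviral runs.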

human OSBP [8] = biological target: T1, human OSBP; conditions: cited from earlier work
[9] = test system: Coxsackievirus A9 (strain CoxA9–01); conditions: HeLa; 1 nM OSW-1; infection 24 h after treatment ended; cited from earlier work
human ORP4 [10] = biological target: T2, human ORP4; conditions: cited from earlier work
cells = conditions: 6 h OSW-1 treatment of cells; cited from earlier work

Row | Structure (SMILES) | effect of co-administration on OSW-1-induced reduction of OSBP levels [1] | effect on OSBP cellular levels [1] | effect on cell population (cell counting after Trypan blue staining) (HCT-116 cells) | antiproliferative activity (immortalized cell lines) | effect of co-administration on antiproliferative OSW-1 activity, HeLa (HeLa cells) | OSBP cellular localization on co-administration with OSW-1 [5] | OSBP cellular localization [5] | further results
1 | C[C@@H](NC(=O)c1cccc(-c2cnc(-c3cc4ccccc4cn3)[nH]2)c1)c1ccc(F)cc1 [TTP] | has no effect on OSBP levels | do not reduce OSBP levels | does not affect the cell population | no antiproliferative activity | does not significantly affect the antiproliferative OSW-1 activity | low expression of OSBP with a pattern not consistent with the OSW-1 alone or TTP alone treatment | induces a tight colocalization of OSBP with the Golgi marker with a perinuclear pattern close to the vehicle (DMSO) treated cell | inhibition of OSBP FFAT domain interaction with VAP-A [2]: Neither ITZ (3) or TTP (5) substantially inhibited; inhibition of 25-OHC binding to OSBP (human OSBP [3]): no 25-OHC inhibition binding; inhibition of OSBP cholesterol transport between vesicles (OSBP): shown to inhibit the ability of OSBP to transport cholesterol between vesicles; inhibition of 25-OHC binding to ORP4 (human ORP4 [4]): no 25-OHC inhibition binding
2 | CCC(C)n1ncn(-c2ccc(N3CCN(c4ccc(OCC5COC(Cn6cncn6)(c6ccc(Cl)cc6Cl)O5)cc4)CC3)cc2)c1=O (stereo not drawn) [ITZ, itraconazole] | partially blocks the reduction of OSBP levels | do not reduce OSBP levels | 15–20% | no antiproliferative activity | does not significantly affect the antiproliferative OSW-1 activity | produces a tight localization of OSBP with a stronger signal than OSW-1 alone | causes OSBP to adopt a more punctate pattern closely associated with the Golgi marker | effect on ORD lipid transfer activity (OSBP C-terminal ORD): blocked the ORD transfer activity of both sterols and PI4P; inhibition of OSBP FFAT domain interaction with VAP-A [2]: Neither ITZ (3) or TTP (5) substantially inhibited; inhibition of 25-OHC binding to OSBP (human OSBP [3]): no 25-OHC inhibition binding; Kd (full-length GFP-OSBP): ~430 nM; inhibition of 25-OHC binding to ORP4 (human ORP4 [4]): no 25-OHC inhibition binding
3 | CC1(C)C[C@H]2[C@@H]3CC=C4C[C@@H](OC5CCCCO5)CC[C@]4(C)[C@H]3CC[C@]2(C)[C@H]1O (stereo partly drawn) [THEV] | partially blocks the reduction of OSBP levels | do not reduce OSBP levels | does not affect the cell population | no antiproliferative activity | does not significantly affect the antiproliferative OSW-1 activity | produces cellular localization effects with elements of both OSW-1 and THEV treatment alone | induces OSBP localization to confined area tightly packed with the Golgi marker | effect of co-administration with OSW-1 on cell population (Trypan blue) (HCT-116 cells; 24 h, 10,000 nM compound with 1 nM OSW-1): rescues cell population numbers
4 | CC(=O)O[C@H]1C(=O)[C@@]2(C)[C@H]([C@H](OC(=O)c3ccccc3)[C@]3(O)C[C@H](OC(=O)[C@H](O)[C@@H](NC(=O)c4ccccc4)c4ccccc4)C(C)=C1C3(C)C)[C@]1(OC(C)=O)CO[C@@H]1C[C@@H]2O [Taxol] | – | OSBP levels are not reduced | – | – | – | – | – | –
5 | CC(C)=CCC/C(C)=C/Cc1c(O)cc(/C=C/c2cc(O)c3c(c2)C[C@@H]2C(C)(C)[C@H](O)[C@H](O)C[C@@]2(C)O3)cc1O [schweinfurthin A] | – | – | – | – | – | – | – | effect on OSBP levels in cells (OSBP levels in cells): do not reduce OSBP levels
6 | COc1ccc(C(=O)O[C@H]2[C@H](O[C@@H]3[C@@H](OC(C)=O)[C@H](O[C@H]4C[C@H]5[C@@H]6CC=C7C[C@@H](O)CC[C@]7(C)[C@H]6CC[C@]5(C)[C@@]4(O)[C@H](C)C(=O)CCC(C)C)OC[C@@H]3O)OC[C@@H](O)[C@@H]2O)cc1 [OSW-1] | – | pronounced reduction of OSBP cellular levels | 15–20% | – | – | – | remaining OSBP is tightly grouped around one location | GI50 (HEK293 cells): 0.22 nM; prophylactic antiviral protection, Echovirus 2 [6]: conferred significant antiviral protection; reduction of cellular OSBP levels [7]: > 90%; Ki, competitive inhibition of 25-OHC binding to OSBP (human OSBP [8]): low nanomolar; prophylactic antiviral protection, Cosackievirus 9a [9]: conferred significant antiviral protection; GI50 (HeLa cells; read-out: growth inhibition 50% (GI50), HeLa cells, 48 h treatment): 0.33 nM; Ki, competitive inhibition of 25-OHC binding to ORP4 (human ORP4 [10]): low nanomolar; duration of repression of OSBP levels after compound treatment is stopped (OSBP levels in cells; 1 nM OSW-1 for 6 h, then compound removed): 72 h; reduction of OSBP levels in cells (OSBP levels in cells; short duration (1–6 h), non-cytotoxic dose): > 90%; cytotoxicity of 6 h treatment (cells): not cytotoxic nor anti-proliferative
7 | C[C@H](CCCC(C)(C)O)[C@H]1CC[C@H]2[C@@H]3CC=C4C[C@@H](O)CC[C@]4(C)[C@H]3CC[C@]12C [25-OHC, 25-hydroxycholesterol] | – | – | – | – | – | – | strongly colocalizes OSBP with the Golgi marker in a small area | effect on OSBP levels in cells (OSBP levels in cells): does not reduce OSBP levels in cells; also recorded: do not reduce OSBP levels
